An excerpt weighted towards active compounds, which were near 2.6% of everything screened.
Lipid droplet: inhibitors of hepatocyte lipid droplet formation, primary screen, imaging, high-throughput imaging, BODIPY stain | actives 0.4% (n = 240,000) | inhibition, % at 6.5 µM | AML12 mouse hepatocytes, oleate lipid droplets;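 active = lipid droplet intensity inhibited by at least 50%, with more than 500 cells counted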
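Material: mouse AML12 hepatocyte cell line, fixed after treatment; Timing: compound with oleate, overnight; Technique: high-content imaging of BODIPY-stained droplets and DAPI nuclei; Probe or stimulus: oleate, 100 µM final; Dosing: compound at 6.5 µM only.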
MEKK3 PB1 HTS: modulators of MEKK3-MEK5 PB1 binding, primary screen, biochemical, wildtype MEKK3, multiplex bead flow cytometry, Alexa488-MEK5 | Mitogen-activated protein kinase kinase kinase 3 (Homo sapiens), Q99759 | bead-based flow cytometry, Alexa488-MEK5 binding to MEKK3; actives lie on both sides; 0 = blocked by unlabeled MEK5, 100 = vehicle | binding response (% of control), % at 10 µM | actives 1.4% (n = 290,000) | AID 1529, 2009;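 active = binding response more than 3 SD above or below the average of its plate-row segment, actives on both sides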;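 also: Alexa488 bead fluorescence after subtracting the streptavidin-only scavenger bead signal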
MEKK2 WT-MEK5: modulators of MEK5 binding to wildtype MEKK2, primary screen, biochemical, multiplex bead flow cytometry, Alexa488-MEK5; Alexa488-MEK5 binding to MEKK2 WT; actives lie on both sides; actives 1.1% (n = 290,000); Mitogen-activated protein kinase kinase kinase 2 (Homo sapiens), Q9Y2U5; binding response (% of control), % at 10 µM; in the data active = binding response below about 67% or above about 130%
MEKK2 mut-MEK5: MEK5 binding signal on mutant MEKK2 PB1, primary screen, biochemical, multiplex bead flow cytometry, Alexa488-MEK5; Alexa488-MEK5 binding to MEKK2 mutant; percent response, % at 10 µM; actives 0.35% (n = 290,000); in the data active = percent response above about 24%, passing the limit was not always enough
MEKK2wt confirm: modulators of MEK5 binding to wildtype MEKK2, confirmation, biochemical, single concentration, multiplex bead flow cytometry; AID 1892, 2009; Alexa488-MEK5 binding to MEKK2 WT; actives lie on both sides; actives 2.4% (n = 5,900); binding response (% of control), % at 10 µM; shares compounds with MEKK3 PB1 HTS; in the data active = binding response below about 16% or above about 210%; inactive = in between
MEKK2mut confirm: mutant MEKK2 PB1-MEK5 binding signal retest – biochemical, single concentration, multiplex bead flow cytometry, confirmation. actives 2% (n = 5,900). AID 1893, 2009. Alexa488-MEK5 binding to MEKK2 mutant. shares compounds with MEKK3 PB1 HTS. percent response, % at 10 µM; in the data active = percent response mostly above about 71%, no sharp cut-off; inactive = mostly below about 38%;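 also: higher means compound restores mutant binding toward wildtype level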
MEKK3-MEK5 inh: MEKK3 wild-type PB1 binding to MEK5, inhibitors, confirmation, biochemical, bead multiplex flow cytometry, single concentration, wildtype. shares compounds with MEKK3 PB1 HTS. Alexa488-MEK5 binding to MEKK3; active compounds read low. binding response (% of control), % at 10 µM. actives 1.8% (n = 5,900);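 active = binding response below 72% of control, or above a set upper limit, though filed actives all read lower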;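 also: 100% = DMSO only wells and 0% = binding blocked by excess unlabeled MEK5; lower values mean stronger disruption of MEK5 binding to MEKK3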
* marks the source's active call; other numbers are inactive results; [ ] = remark or other dose.

`CCNC(=O)NC(=O)C(C)OC(=O)[C@H](C)NS(=O)(=O)c1c(C)c(C)cc(C)c1C` (stereo partly drawn) gave Lipid droplet 10.6, MEKK3 PB1 HTS 104.0, MEKK2 WT-MEK5 99.0 and MEKK2 mut-MEK5 6.0.
CC(C)CC(N=Cc1c(O)c2ccccc2oc1=O)C(=O)O (stereo not drawn) was read as Lipid droplet -2.6, MEKK3 PB1 HTS 73.0*[inhibitor], MEKK2 WT-MEK5 93.0, MEKK2 mut-MEK5 -2.0, MEKK2wt confirm 100.0, MEKK2mut confirm 0.0 and MEKK3-MEK5 inh 104.0.
For CCOC(=O)/C(C#N)=C/c1cc2ccc(C)cc2nc1Cl the results were Lipid droplet -2.1, MEKK3 PB1 HTS 57.0*[inhibitor], MEKK2 WT-MEK5 91.0, MEKK2 mut-MEK5 -2.0, MEKK2wt confirm 100.0, MEKK2mut confirm -6.0 and MEKK3-MEK5 inh 99.0.
For CC(=O)c1cccc(N/C=C\C(=O)c2ccc(C)cc2)c1 the results were Lipid droplet 17.3, MEKK3 PB1 HTS 135.0*, MEKK2 WT-MEK5 105.0, MEKK2 mut-MEK5 0.0, MEKK2wt confirm 105.0, MEKK2mut confirm 8.0 and MEKK3-MEK5 inh 108.0.
`COc1ccc(-c2cnnc(N/N=C/c3ccc(O)c(O)c3)n2)cc1` gave Lipid droplet -52.1, MEKK3 PB1 HTS 97.0, MEKK2 WT-MEK5 102.0 and MEKK2 mut-MEK5 0.0.
CN(C)CCN(C)Cc1c2ccccc2c(CN(C)CCN(C)C)c2ccccc12 was read as Lipid droplet -26.1, MEKK3 PB1 HTS 111.0, MEKK2 WT-MEK5 128.0, MEKK2 mut-MEK5 24.0*, MEKK2wt confirm 156.0, MEKK2mut confirm 43.0 and MEKK3-MEK5 inh 106.0.
Screening Cc1cc(F)ccc1S(=O)(=O)Nc1ccccc1C(=O)Nc1ccccc1-c1nc2ccccc2[nH]1 returned Lipid droplet 4.7, MEKK3 PB1 HTS 134.0*, MEKK2 WT-MEK5 122.0, MEKK2 mut-MEK5 1.0, MEKK2wt confirm 109.0, MEKK2mut confirm 0.0 and MEKK3-MEK5 inh 99.0.
Screening Cc1cc(C)n2nc(SCCC(=O)NCc3ccccc3)nc2n1 returned Lipid droplet 12.8, MEKK3 PB1 HTS 99.0, MEKK2 WT-MEK5 95.0 and MEKK2 mut-MEK5 0.0.
For N#C/C(=C\c1ccccc1[N+](=O)[O-])c1nc(C2CC2)cs1 the results were Lipid droplet -27.4, MEKK3 PB1 HTS 96.0, MEKK2 WT-MEK5 95.0 and MEKK2 mut-MEK5 -1.0.
Screening C=CCc1cccc(CNc2c(C)cc(C)cc2C)c1O returned Lipid droplet -11.3, MEKK3 PB1 HTS 70.0*[inhibitor], MEKK2 WT-MEK5 83.0, MEKK2 mut-MEK5 -6.0, MEKK2wt confirm 98.0, MEKK2mut confirm -8.0 and MEKK3-MEK5 inh 97.0.
`O=C(C[n+]1ccccc1)Nc1ccccc1[N+](=O)[O-]` gave Lipid droplet 4.7, MEKK3 PB1 HTS 105.0, MEKK2 WT-MEK5 102.0 and MEKK2 mut-MEK5 0.0.
Screening CC(Nc1nc(-c2cccnc2)nc2ccccc12)c1ccc(F)cc1 (stereo not drawn) returned Lipid droplet -3.8, MEKK3 PB1 HTS 104.0, MEKK2 WT-MEK5 116.0 and MEKK2 mut-MEK5 10.0.
For CCN(CC)CCOC(=O)c1ccc(NC(=O)CCCN2C(=O)/C(=C\c3cccs3)SC2=S)cc1 the results were Lipid droplet -2.5, MEKK3 PB1 HTS 102.0, MEKK2 WT-MEK5 154.0*, MEKK2 mut-MEK5 17.0, MEKK2wt confirm 147.0, MEKK2mut confirm 28.0 and MEKK3-MEK5 inh 93.0.
Screening COc1ccc(C(=O)Nc2ccc(Cl)cc2C(=O)NCc2ccco2)cc1 returned Lipid droplet -14.3, MEKK3 PB1 HTS 94.0, MEKK2 WT-MEK5 99.0 and MEKK2 mut-MEK5 -1.0.

Screening data (PubChem)
